High-throughput results as filed in PubChem.
Only a sample is shown.
Apaf-1 act = activates human Apaf-1 apoptosome; AID 489031; O14727; actives 0.31% (n = 330,000); Apaf-1 apoptosome caspase-3 activation, DEVD-Rh110 fluorescence; stronger effect = lower value; activity change, negative = activation, % at 20 µM;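 active = activity change at or below -40% at 20 µM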
Target sequence (O14727 whole entry, looked up): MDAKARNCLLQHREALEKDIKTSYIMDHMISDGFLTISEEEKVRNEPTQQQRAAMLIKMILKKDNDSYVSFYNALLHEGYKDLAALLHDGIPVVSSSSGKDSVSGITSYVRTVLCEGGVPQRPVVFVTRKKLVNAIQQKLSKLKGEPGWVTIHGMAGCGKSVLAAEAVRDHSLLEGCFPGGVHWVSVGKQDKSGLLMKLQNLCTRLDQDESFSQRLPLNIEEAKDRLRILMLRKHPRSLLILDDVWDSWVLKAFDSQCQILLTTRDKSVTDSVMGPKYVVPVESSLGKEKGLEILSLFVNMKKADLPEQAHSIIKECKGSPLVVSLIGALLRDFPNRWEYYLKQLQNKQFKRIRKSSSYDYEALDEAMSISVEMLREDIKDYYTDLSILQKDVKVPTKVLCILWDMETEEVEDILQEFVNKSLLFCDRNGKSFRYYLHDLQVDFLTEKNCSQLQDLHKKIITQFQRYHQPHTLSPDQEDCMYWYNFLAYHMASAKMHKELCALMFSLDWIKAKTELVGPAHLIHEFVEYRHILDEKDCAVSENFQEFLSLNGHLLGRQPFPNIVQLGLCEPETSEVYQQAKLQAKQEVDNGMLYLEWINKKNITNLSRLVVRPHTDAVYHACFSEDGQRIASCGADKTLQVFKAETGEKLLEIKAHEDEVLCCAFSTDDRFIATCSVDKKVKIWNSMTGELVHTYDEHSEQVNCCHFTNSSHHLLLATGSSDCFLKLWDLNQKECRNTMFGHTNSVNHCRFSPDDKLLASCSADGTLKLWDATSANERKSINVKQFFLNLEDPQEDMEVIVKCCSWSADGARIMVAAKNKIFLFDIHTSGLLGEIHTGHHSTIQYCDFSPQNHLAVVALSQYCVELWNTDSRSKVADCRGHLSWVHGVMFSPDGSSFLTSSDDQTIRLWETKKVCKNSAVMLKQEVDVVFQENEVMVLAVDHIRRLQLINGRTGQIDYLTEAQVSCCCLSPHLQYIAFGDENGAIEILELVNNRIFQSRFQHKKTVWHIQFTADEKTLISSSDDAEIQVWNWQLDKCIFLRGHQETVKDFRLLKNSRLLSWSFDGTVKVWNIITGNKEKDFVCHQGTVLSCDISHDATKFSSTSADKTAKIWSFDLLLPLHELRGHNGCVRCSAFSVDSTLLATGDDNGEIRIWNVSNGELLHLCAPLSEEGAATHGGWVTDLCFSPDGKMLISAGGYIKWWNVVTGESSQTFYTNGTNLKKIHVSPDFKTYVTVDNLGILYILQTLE
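System: Reconstituted apoptosome of Apaf-1, cytochrome c, caspase-9, procaspase-3 | Reagent: dATP, cytochrome c, and (Z-DEVD)2-Rh110 caspase-3 substrate | Times: 30 min compound preincubation and 50 min reaction, both room temperature | Detection: Caspase-3-released Rh110 fluorescence, 540 nm emission, 480 nm excitation | Measure: Caspase-3 activity via Apaf-1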
* hit, by the source's call.

SMILES	Apaf-1 act
O=C(/C=C/c1ccc([N+](=O)[O-])cc1)/C=C/c1ccco1	43
C[C@@H]1CN([C@H](C)CO)C(=O)Cc2cc(NS(=O)(=O)c3ccc(Cl)cc3)ccc2O[C@H]1CN(C)Cc1ccc(C(F)(F)F)cc1	41
COc1ccc(C2(c3ccc(OC)cc3)NC(=O)N(CC(=O)N(C)C)C2=O)cc1	-131*
CCN1CCN(c2ccc(NC(=O)CCc3c(C)nc4c(-c5ccccc5)c(C)nn4c3C)cc2)CC1	48
COc1cccc(-c2[nH]nc3c2C(c2ccsc2)C(C#N)=C(N)O3)c1 (stereo unspecified)	60
CC1CCCC(NC(=O)COC(=O)c2ccc([N+](=O)[O-])s2)C1C (stereo unspecified)	41
CC(=O)[C@H]1[C@@H]2C(=O)N(c3cccc(Cl)c3)C(=O)[C@@H]2[C@H]2c3ccccc3C=CN21	73
Cc1ccccc1OCc1n(CC(=O)OC2CC(C)CCC2C(C)C)c2ccccc2[n+]1C (stereo unspecified)	47
C=C(C)C(=O)Nc1cccc(C2=NOC3(C2)C[C@@H](C(N)=O)N(C(=O)C2(C)CC2)C3)c1 (stereo partly specified)	-295*
O=C1C=C(c2ccc(OC(F)(F)F)cc2)C[C@@H](c2ccc(F)cc2)C1	54
CC(C)(C)C(=O)[C@@H]1[C@@H]2C(=O)N(c3ccc4c(c3)OCCO4)C(=O)[C@@H]2C2c3ccccc3C=CN21 (stereo partly specified)	62
C=C(C)C(=O)Nc1cccc(C2=NOC3(C2)C[C@@H](C(N)=O)N(C(=O)c2ccc(OC)cc2)C3)c1 (stereo partly specified)	-340*
CCN(CC)c1ccc(NC(=O)CCS(=O)(=O)c2ccc(Br)cc2)c(C)c1	-136*
CC(C)[C@H](CN1CCC[C@H]1CN1C(N)=NC[C@H]1C(C)C)N1C[C@@H](Cc2ccccc2)N(CCCC2CCCC2)C1=N	63
Cc1cc2nc3ccc(N(C)C)cc3nc2cc1N	90
Cc1ccnc2c1ccc1c(C)ccnc12	44
Cc1cccc(-n2c(N)c(C(=O)NCCN3CCOCC3)c3nc4ccccc4nc32)c1	51
COC(=O)CCC(=O)OC1(C)C(=O)C2=CN(CC(C)C)C(c3ccc(OC)cc3)=CC2=C(Br)C1=O (stereo unspecified)	52
CNC[C@@H]1Oc2ccc(NC(=O)Nc3cccc4ccccc34)cc2C(=O)N([C@@H](C)CO)C[C@@H]1C	57
CCCCNC(=O)C(C)N(CCN(C)C)C(=O)CCCN1C(=O)NC(c2ccc([N+](=O)[O-])cc2)C(C(=O)OCc2ccccc2)=C1C (stereo unspecified)	45
COc1ccc(NC(=O)[C@@H](NC(=O)N2C[C@H]3C[C@@H](C2)c2cccc(=O)n2C3)C(C)C)cc1OC	62
CC12CC3CC(C)(C1)CC(N)(C3)C2	-11
C#CCOCCOCCOCCNc1nc(N2CCN(C(=O)[C@H](Cc3cc4ccccc4[nH]3)n3cc([C@@H](N)CC(C)C)nn3)CC2)nc(N2CCN(C(=O)[C@H](Cc3cc4ccccc4[nH]3)n3cc([C@@H](N)CC(C)C)nn3)CC2)n1	71
CN(C)c1ccc(N/C=C/C(=O)C(C)(C)C)cc1	53
O=C(CSc1nc(=O)n2ccccc2n1)NCc1ccccc1Cl	48
SMILES	Apaf-1 act
CCc1nc(N2CCN(C(C)=O)CC2)c2c3c(sc2n1)CC(C(C)(C)C)CC3 (stereo unspecified)	42
CC(Sc1ccc2ccccc2n1)C(=O)O (stereo unspecified)	6
CCCCOc1ccc(C(=O)NCC(=O)NCC(c2cccs2)N2CCOCC2)cc1 (stereo unspecified)	41
COc1ccccc1-c1c(C#N)c(N)nc2c1CCc1ccccc1-2	96
O=C(Nc1ccnn1C1CCN(C/C=C/c2ccccc2)CC1)c1ccccc1Cl	-61*
CN(C)CCN(C(=O)c1ccc2c(c1)CCCC2)c1nc2cc3c(cc2s1)OCCO3	44
CN(Cc1ccccn1)C(=O)c1ccc2nc(Cc3cccc(Cl)c3)oc2c1	-116*
CC(=O)N1CCOc2ccc(S(=O)(=O)N(C)c3ccc(C)cc3)cc21	40
O=C(CNc1cccc2ccccc12)N/N=C/C(Br)=C/c1ccccc1	65
CCN(CC(=O)Nc1ccc(NC(C)=O)cc1)C(=O)c1ccccc1Sc1ccccc1C#N	56
O=C(O)c1ccccc1-c1ccc(/C=c2\sc3nc4cc(Br)cnc4n3c2=O)o1	72
C#CCOCCOCCOCCNc1nc(N2CCN(C(=O)[C@H]([C@@H](C)CC)n3cc([C@@H](N)CO)nn3)CC2)nc(N2CCN(C(=O)[C@H](Cc3cc4ccccc4[nH]3)n3cc([C@@H](N)C(C)CC)nn3)CC2)n1 (stereo partly specified)	48
CCOc1ccccc1N1CCN(C(=O)C2c3ccccc3Oc3ccccc32)CC1	41
CCOc1cc(/C=C(\C#N)C(=O)Nc2cccc(C(=O)O)c2)ccc1OCc1ccc(Br)cc1	-119*
CCC(=O)N(C1=C(NC)C(=O)c2ccccc2C1=O)C(C)C	69
C#CCOCCOCCOCCNc1nc(N2CCN(C(=O)CCCCCCCCCCNC(=O)[C@@H](CCSC)n3cc(CCO)nn3)CC2)nc(N2CCN(C(=O)CCCCCCCCCCNC(=O)[C@H]([C@@H](C)CC)n3cc(CCCCN=C(N)N)nn3)CC2)n1	64
COC(=O)CCC(=O)OC1(C)C(=O)C=C2C=C(C3CC3)N(CCCOC(C)C)C=C2C1=O (stereo unspecified)	53
CN(C)C=Nc1ccc2nc3c(cc2c1)[nH]c1ccccc13	46
O=C1NC(Cc2ccc(O)cc2)c2nc3ccc(Cl)cc3c(=O)n2-c2ccc(Cl)cc21 (stereo unspecified)	-42*
CC(=O)N(C1=C(N)C(=O)c2ccccc2C1=O)c1ccccc1	67
CC1(C)C=C2C(=NN(c3ccccc3)C(N)=C2C#N)CO1	47
CC(=O)OC1=C(O)C(=O)c2ccccc2C1=O	59
COc1ccc(OCc2cc(C(=O)NC3CCOCC3)no2)c2ccccc12	41
CC(C)(C)NS(=O)(=O)c1ccc(CCC(=O)O)cc1	-99*
C=CC[C@@H](Cc1ccc(F)cc1)C(=O)OC[C@H]1CCCN1C(=O)[C@@H](CC=C)CC(=O)N[C@H](CO)Cc1ccccc1	41
SMILES	Apaf-1 act
COc1ccc(NC(=O)CN2C(=O)S/C(=C/c3cccn3-c3ccc(C(=O)O)cc3)C2=O)cc1	-240*
C[C@H](CCC(=O)O)[C@H]1CC[C@H]2[C@@H]3[C@H](O)C[C@@H]4C[C@H](O)CC[C@]4(C)[C@H]3C[C@H](O)[C@]12C	-3
C=C(C)C(=O)Nc1ccc2c(c1)OCCOCCOCCO2	-447*
CCN(CC)CCOC(=O)c1ccc(NC(=O)CCCN2C(=O)/C(=C\c3cccs3)SC2=S)cc1	60
Cc1ccc(C)c(NC(=O)/C(C#N)=C/c2ccc(Sc3nncn3C)c([N+](=O)[O-])c2)c1	-217*
O=c1[nH]nc(-c2ccc(OCc3ccc(Cl)cc3Cl)cc2)o1	-54*
CC(CS(=O)(=O)c1ccc2c(c1)NC(=O)CS2)C(=O)NCc1ccccc1Cl (stereo unspecified)	-158*
CCOc1cccc(CNc2ccc(O)cc2)c1OCc1ccccc1Cl	97
CN(C)CCCNC(=S)NCC(c1ccc(Cl)cc1Cl)c1c[nH]c2ccccc12 (stereo unspecified)	41
CCN(CC)c1ccc(/C=C/c2nc3ccccc3s2)cc1	-305*
COc1cccc2sc3cc(C#CC4(O)CCCCC4)ccc3c(=O)c12	40
Nc1ccc2nn(-c3ccccc3)nc2c1	93
Cc1onc(-c2ccccc2Cl)c1C(=O)NCc1ccc2c(c1)cc(C)n2C	53
O=C1NC(=S)N/C1=C/c1cc2c(cc1[N+](=O)[O-])OCO2	88
C[C@@H]1CCCCCCCCC(=O)OCCN[C@H](C)CCCCCCCCC(=O)OCCN[C@H](C)CCCCCCCCC(=O)OCCN1	68
CC(C)CCC(C)N=Cc1c(O)n(Cc2ccccc2)c(=O)c2ccccc12 (stereo unspecified)	60
O=C(N/N=C\c1ccc(-c2ccccc2[N+](=O)[O-])o1)C1COc2cc3ccccc3cc2O1 (stereo unspecified)	81
